# Compounds with a hit are over-represented: about 3.1% of the library has one in this group of screens.
# Env fusion inh: HIV envelope-mediated fusion inhibition; AID 651610; inhibition, % at 12.3 µM; HeLa-JRFL Env/CEM21 cell fusion, luciferase; hit rate 1.1% among 360,000;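 active means mean replicate inhibition score of at least 50 and every replicate individually at or above 50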
# FN deposition inh: fibronectin deposition inhibition. AH1F fibroblasts, Alexa488-fibronectin deposition fluorescence, overnight. inhibition, % at 12.6 µM. hit rate 0.086% among 350,000. AID 743247;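 active means mean inhibition across replicates of 30% or more, regardless of how many single replicates reach that level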
#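 test system = AH1F fibroblasts assembling fluorescent fibronectin matrix | quantity = 10000 AH1F cells per well | buffer or medium = DMEM plus 2% serum, read in PBS | doses = single dose, pinned | incubation = 1 h cell attachment, overnight exposure to compound and label | detection = fluorescence at 485 nm excitation, 525 nm emission | read-out basis = inhibition from reduced deposited-fibronectin fluorescence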
# FGF22 binding-1: shifts melting point of recombinant human FGF22; activity (Tm shift, normalised), % at 9.99 µM; Q9HCT0; hit rate 1.5% among 340,000; recombinant FGF22 thermal shift, SYPRO orange fluorescence; percent of sucrose octasulfate shift, DMSO zero;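 active means mean Tm shift, scaled 0 neutral to 100 positive control, at about 1.3% or above, every replicate too, limit read from the data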
# Target sequence (Q9HCT0 whole entry, looked up): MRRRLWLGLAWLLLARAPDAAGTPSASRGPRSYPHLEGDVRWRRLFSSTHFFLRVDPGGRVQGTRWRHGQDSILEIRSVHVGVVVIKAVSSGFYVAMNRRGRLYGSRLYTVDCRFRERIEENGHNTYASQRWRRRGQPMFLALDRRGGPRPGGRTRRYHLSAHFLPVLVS
# EWS-Fli inh: EWS/Fli transcriptional activity inhibition. hit rate 0.67% among 350,000. A673 NR0B1-luciferase reporter, viability-normalised. inhibition, % at 12.6 µM. AID 651661;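 active means mean inhibition of at least 50% after viability correction, with every replicate also passing that limit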;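 further: firefly luciferase signal divided by Alamar Blue viability fluorescence both relative to DMSO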
# PAX8 reporter: inhibitors of PAX8 transcriptional activity in RMG-I cells. RMG-I TPO-luciferase reporter, SteadyGlo, 24 h. inhibition, % at 12.6 µM. hit rate 1.2% among 360,000;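 active means mean replicate inhibition at least 60% with every replicate also reaching 60%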;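 further: luciferase light reporting Pax8 driven TPO promoter activity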
# PGC1a acetyl inh: modulators of PGC1a acetylation; inhibition, % at 15.6 µM; hit rate 0.17% among 350,000; U2OS PGC1a acetylation, AlphaScreen anti-acetyl-lysine; with virally co-expressed GCN5 acetyltransferase;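 active means every replicate shows inhibition of at least 40%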
# FGF22 binding-2: binds human FGF22 shifting its melting temperature; shares compounds with FGF22 binding-1; recombinant FGF22 thermal shift, SYPRO orange fluorescence; thermal shift activity, °C (ΔTm) at 38 µM; hit rate 2% among 1,000;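 active means fitted rise in melting shift crosses a set limit at or below the top valid dose tested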
# FGF22 TSA DP: FGF22 (human) binding by thermal shift | shares compounds with FGF22 binding-1 | Thermal shift assay, SYPRO orange, melting temperature shift | Tm shift (activity), % at 38 µM | 50 tested, under 10 active | AID 743017;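 active means compounds whose fitted dose curve of melting temperature shift rises past a set threshold within the tested doses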
# TSA no protein: compound-only SYPRO artifact for FGF22 binders. AC50, µM (series often up to 38 µM). shares compounds with FGF22 binding-1. compound-only SYPRO orange thermal shift counter-screen, no protein. hit rate 2% among 1,000;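 active means rising signal whose fitted curve reaches the 0.54 level within the top valid dose, showing a melting point, actives reach about 13 µM in these data; inactive means the rest, including activity in the opposite direction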; further: value is where the raw curve crosses a fixed level and not half-maximal
# Hits are given with their value; – = inactive; · = no result given.
SMILES,Env fusion inh,FN deposition inh,FGF22 binding-1,EWS-Fli inh,PAX8 reporter,PGC1a acetyl inh,FGF22 binding-2,TSA no protein,others
CCOc1ccc(/C=N/NS(=O)(=O)c2ccc(C)cc2)cc1OC,–,–,–,–,–,–,·,·,
C[C@@H]1CN([C@H](C)CO)C(=O)Cc2cc(NS(C)(=O)=O)ccc2O[C@@H]1CN(C)Cc1ccc(C(=O)O)cc1,–,–,39,–,–,–,–,–,
COc1cc(-c2nc(C)c(C(C)=O)n2O)ccc1OCC(=O)Nc1ccc(F)cc1,–,–,–,–,–,·,·,·,
C(=N\Nc1nc2ccccc2[nH]1)/c1ccc2c(c1)OCCO2,–,–,–,–,–,–,·,·,
C[C@H](CO)N1C[C@H](C)[C@@H](CN(C)C(=O)NC2CCCC2)OCc2cnnn2CCCC1=O,·,–,·,·,·,·,·,·,
CN1/C(=C\C(=O)c2cccc([N+](=O)[O-])c2)Sc2ccccc21,–,–,2.2,–,–,·,–,–,
O=c1oc(-c2ccc(O)c(O)c2)cc2cccc(O)c12,·,·,–,–,·,–,·,·,
O=C(NC1CCCCC1)N1CC(=O)N2[C@H](C1)[C@@H](c1ccc(-c3cccc(F)c3)cc1)[C@@H]2CO,·,·,2.3,–,–,–,–,–,
CCn1c2ccccc2c2cc(NC(=O)c3cccc(OC)c3OC)ccc21,·,–,–,–,–,·,·,·,
N#Cc1c(-c2ccccc2)nc(-c2ccncc2)[nH]c1=O,–,–,1.6,–,–,–,–,–,
Cc1ccc(C2c3c(-c4ccccc4)n[nH]c3C(=O)N2c2ccccc2)cc1 (stereo unspecified),–,–,–,–,–,·,·,·,
O=c1cc[nH]c2ccc(Cl)cc12,–,–,72,–,–,·,–,–,
Cc1cccc(C(=O)NNC(=O)c2ccc(NS(=O)(=O)c3cccs3)cc2)c1C,–,–,1.9,–,–,–,–,–,
O=C(Nc1ccc(F)cc1)N[C@H]1CC[C@@H](CCn2cc(-c3ccccc3F)nn2)O[C@@H]1CO,–,–,1.7,–,·,–,–,–,
CO[C@H]1CC[C@H]2CCN(C)C(=O)CCCN(C)C(=O)c3cc(C#N)ccc3OC[C@H]1O2,–,–,–,–,–,·,·,·,
COc1cccc(C#Cc2ccc([C@H]3[C@@H](CO)N4C(=O)CN(C(=O)c5ccccc5)C[C@H]34)cc2)c1,·,·,–,–,–,–,·,·,
C[C@@H]1CCCCO[C@@H](CN(C)C(=O)NC2CCCCC2)[C@@H](C)CN([C@@H](C)CO)C(=O)c2cc(NS(=O)(=O)c3ccc(F)cc3)ccc2O1,–,–,–,–,–,–,·,·,
O=C(Nc1ccc(F)cc1)N[C@@H]1CC[C@H](CCn2cc(-c3ccccc3F)nn2)O[C@H]1CO,–,–,2.9,–,·,–,–,–,
CCCNC(=O)N(C)C[C@@H]1Oc2ncc(-c3ccccc3F)cc2C(=O)N([C@@H](C)CO)C[C@@H]1C,–,–,·,–,–,–,·,·,
O=C(N/N=C/c1cccc(Oc2ccccc2)c1)c1cccc(O)c1,–,·,1.5,·,–,·,–,–,FGF22 TSA DP=–
CC(C)CC(=O)Nc1ccc(C(=O)CN2C(=O)NC3(CCOc4ccccc43)C2=O)cc1 (stereo unspecified),–,–,1.9,–,–,·,–,–,
CC(=O)Nc1ccc(S(=O)(=O)Nc2nc3ccccc3s2)cc1,–,–,·,·,–,–,·,·,
CCCSc1ncnc2[nH]ncc12,–,–,46,–,–,–,–,–,
Cc1cc(C)nc(SCC(=O)Nc2ncc(Cc3cccc(Cl)c3Cl)s2)n1,·,·,·,·,·,–,·,·,
C=CCN(C(=O)c1csnn1)C(C(=O)NC1CCCCC1)c1ccc(Cl)cc1 (stereo unspecified),–,–,1.5,–,–,–,–,–,
Cc1ccccc1-c1ccc([C@H]2[C@@H](CO)N3CCCCN(Cc4cccnc4)C[C@H]23)cc1,·,·,1.3,–,–,–,–,–,
NC(c1ccc(F)c(F)c1)c1nc(-c2cncnc2)cs1 (stereo unspecified),–,–,37.9,–,–,–,–,–,

# Compound activity: PubChem BioAssay, Broad Institute
